Reference: ChEMBL document CHEMBL1129065, “Longimicins A-D: novel bioactive acetogenins from Asimina longifolia (annonaceae) and structure-activity relationships of asimicin type of annonaceous acetogenins” (1996)
In brackets after ≈: the same amount, converted by molar mass.

How the values were obtained:
Format in all cases: functional
Artemia = assay: Lethal concentration required against bioactivity using brine shrimp lethality test
Culicidae = assay: Lethal concentration required against bioactivity using yellow fever mosquito larvae assay
A498 = assay: Cytotoxicity concentration against human kidney carcinoma A-498 cell line; settings: read-out: ED50 (the source's name)
Outline: (§1)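 7-day MTT cytotoxicity assay in human tumor cells, run at the Purdue Cancer Center cell culture lab under standard protocols. Samples serially diluted and each concentration tested in duplicate. ED50 calculated from the averaged values per concentration. Adriamycin included as positive control in every experiment.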

A549 = assay: Cytotoxicity concentration against human lung carcinoma A-549 cell line; settings: read-out: ED50 (the source's name); outline: as §1
PC-3 = assay: Cytotoxicity concentration against human prostate […] PC-3 cell line; settings: read-out: ED50 (the source's name); outline: as §1
HT-29 = assay: Cytotoxicity concentration against human colon […] HT-29 cell line; settings: read-out: ED50 (the source's name); outline: as §1
MCF7 = assay: Cytotoxicity concentration against human breast carcinoma MCF-7 cell line; settings: read-out: ED50 (the source's name); outline: as §1
MIA PaCa-2 = assay: Cytotoxicity concentration against human pancreatic carcinoma PaCa-2 cell line; settings: read-out: ED50 (the source's name); outline: as §1

Compound	LC50 (Artemia)	LC50 (Culicidae)	EC50 (A498)	EC50 (A549)	EC50 (PC-3)	EC50 (HT-29)	EC50 (MCF7)	EC50 (MIA PaCa-2)
CCCCCCC[C@H]1CC[C@H](CCCC[C@@H](O)[C@H]2CC[C@H](CCC[C@H](O)[C@@H](O)CCCCCCCC3=C[C@H](C)OC3=O)O2)O1 [ASIMIN]	0.0046 µg/mL (≈ 0.00738 µM)							
CCCCCCCCCCCC[C@@H](O)[C@H]1CC[C@H]([C@H]2CC[C@H]([C@H](O)CC[C@H](O)CCCCCCCC3=C[C@H](C)OC3=O)O2)O1	4.58 µg/mL (≈ 7.35 µM)	8.29 µg/mL (≈ 13.3 µM)	0.0353 µg/mL (≈ 0.0567 µM)	0.000493 µg/mL (≈ 0.000791 µM)	0.000242 µg/mL (≈ 0.000388 µM)	0.0116 µg/mL (≈ 0.0186 µM)	0.215 µg/mL (≈ 0.345 µM)	
COc1cccc2c1C(=O)c1c(O)c3c(c(O)c1C2=O)C[C@@](O)(C(=O)CO)C[C@@H]3O[C@H]1C[C@H](N)[C@H](O)[C@H](C)O1 [DOXORUBICIN]	0.26 µg/mL (≈ 0.478 µM)		0.0663 µg/mL (≈ 0.122 µM)	0.0262 µg/mL (≈ 0.0482 µM)	0.287 µg/mL (≈ 0.528 µM)	0.0494 µg/mL (≈ 0.0909 µM)	0.194 µg/mL (≈ 0.357 µM)	0.034 µg/mL (≈ 0.0626 µM)
CCCCCCCCCCCCCC[C@@H](O)[C@H]1CC[C@H]([C@H]2CC[C@H]([C@H](O)CCCCCC[C@@H](O)CC3=C[C@H](C)OC3=O)O2)O1	18.7 µg/mL (≈ 30 µM)	141 µg/mL (≈ 226 µM)	0.544 µg/mL (≈ 0.873 µM)	0.295 µg/mL (≈ 0.474 µM)	0.0701 µg/mL (≈ 0.113 µM)	0.525 µg/mL (≈ 0.843 µM)	0.889 µg/mL (≈ 1.43 µM)	0.0173 µg/mL (≈ 0.0278 µM)
CCCCCCCCCC[C@@H](O)[C@H]1CC[C@H]([C@H]2CC[C@H]([C@H](O)CCCCCCCC[C@@H](O)CC3=C[C@H](C)OC3=O)O2)O1 [PARVIFLORIN]	0.088 µg/mL (≈ 0.148 µM)					0.549 µg/mL (≈ 0.923 µM)	1.72 µg/mL (≈ 2.89 µM)	
CCCCCCCCCCCCCC[C@@H](O)[C@H]1CC[C@H]([C@H]2CC[C@H]([C@H](O)CCCC[C@@H](O)CC3=C[C@H](C)OC3=O)O2)O1	9.42 µg/mL (≈ 15.8 µM)	75.7 µg/mL (≈ 127 µM)	0.127 µg/mL (≈ 0.213 µM)	0.455 µg/mL (≈ 0.765 µM)	2.96 µg/mL (≈ 4.98 µM)	1 µg/mL (≈ 1.68 µM)	0.088 µg/mL (≈ 0.148 µM)	1.09 µg/mL (≈ 1.83 µM)
CCCCCCCCCCCC[C@@H](O)[C@H]1CC[C@H]([C@H]2CC[C@H]([C@H](O)CCCCCC[C@@H](O)CC3=C[C@H](C)OC3=O)O2)O1	7.34 µg/mL (≈ 12.3 µM)	30.4 µg/mL (≈ 51.1 µM)	0.064 µg/mL (≈ 0.108 µM)	0.143 µg/mL (≈ 0.24 µM)	2.2 µg/mL (≈ 3.7 µM)	0.00332 µg/mL (≈ 0.00558 µM)	0.0154 µg/mL (≈ 0.0259 µM)	0.0792 µg/mL (≈ 0.133 µM)
CCCCCCCCCCC(O)C1CCC(C2CCC(C(O)CCCCCCCC[C@H](O)CC3=C[C@@H](C)OC3=O)O2)O1 (stereo partly specified) [ASIMICIN]	0.026 µg/mL (≈ 0.0437 µM)	3.04 µg/mL (≈ 5.11 µM)		0.00843 µg/mL (≈ 0.0142 µM)			0.852 µg/mL (≈ 1.43 µM)	
